According to publication PMC6333101 (ACS chemical biology, 2018):
Where two headings read alike, the source gives them in different places.

Experiments:
BRD4 (BD1) [1] = biological target: T1, BRD4 (BD1) (Homo sapiens, UniProt O60885); experiment: BRD4-1 AlphaScreen binding assay
ERK5 [2] = experiment: Cellular assay of ERK5; format: cell-based, Human
BRD4 (BD1) [3] = biological target: T1, BRD4 (BD1); experiment: BRD4-1 AlphaScreen binding assay; remark: listed apart in the source
LRRK2 = LRRK2 (Homo sapiens, UniProt Q5S007); experiment: LRRK2 kinase activity in vitro assay; format: biochemical
panel of 32 bromodomains = experiment: BROMOscan bromodomain profiling; format: binding; conditions: 10 μM
ERK5 [4] = biological target: ERK5 (Homo sapiens, UniProt Q13164); experiment: ERK5 kinase activity in vitro assay; format: biochemical; conditions: for IC50: read-out: Enzymatic IC50 (ERK5), in vitro assay, average of 2 replicates ± SD
DCAMKL2 [5] = biological target: T2, DCAMKL2 (Homo sapiens, UniProt Q8N568); experiment: KinomeScan kinome profiling, DCAMKL2; format: binding; conditions: 1 μM, panel of 468 human kinases
T2 sequence (Q8N568 1-766): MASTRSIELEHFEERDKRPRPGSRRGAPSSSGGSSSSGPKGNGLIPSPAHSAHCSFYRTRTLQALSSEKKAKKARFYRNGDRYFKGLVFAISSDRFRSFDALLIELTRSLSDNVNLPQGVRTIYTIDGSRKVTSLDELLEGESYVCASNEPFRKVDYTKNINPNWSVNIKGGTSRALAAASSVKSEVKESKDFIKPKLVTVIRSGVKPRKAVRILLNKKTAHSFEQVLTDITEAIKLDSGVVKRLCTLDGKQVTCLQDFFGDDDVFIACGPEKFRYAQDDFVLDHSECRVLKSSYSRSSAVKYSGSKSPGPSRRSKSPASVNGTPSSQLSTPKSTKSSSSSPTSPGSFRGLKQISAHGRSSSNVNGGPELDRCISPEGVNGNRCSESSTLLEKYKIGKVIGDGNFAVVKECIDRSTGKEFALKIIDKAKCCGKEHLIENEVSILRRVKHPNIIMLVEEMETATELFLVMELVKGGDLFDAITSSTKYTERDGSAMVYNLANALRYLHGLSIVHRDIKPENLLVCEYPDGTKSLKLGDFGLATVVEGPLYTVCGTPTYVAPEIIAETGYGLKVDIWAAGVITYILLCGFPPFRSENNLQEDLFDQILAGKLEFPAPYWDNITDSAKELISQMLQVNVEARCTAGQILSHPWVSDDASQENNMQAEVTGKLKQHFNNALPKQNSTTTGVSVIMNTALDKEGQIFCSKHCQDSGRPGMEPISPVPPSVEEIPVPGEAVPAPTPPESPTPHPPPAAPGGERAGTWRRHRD
Method in brief: (§1)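 KinomeScan ScanMAX binding panel, single test compound concentration of 1 μM. A hit was defined as an Ambit score below 10%.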

[6] = system: 797 NUT-midline carcinoma cells; experiment: 797 NMC cell viability assay; format: cell-based; conditions: read-out: Viability IC50 (BRD4), Cell Titer Glo, 3 days, average of 3 replicates ± SD
Method in brief: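 797 NUT-midline carcinoma cells were seeded at 5,000 cells/well and exposed for 3 days to a range of test compound concentrations or DMSO. Relative cell number was read with Cell Titer Glo following the kit instructions. The methods state 6 replicates; the reported IC50 is the mean of 3 replicates ± SD.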

[7] = Variable temperature 1H NMR, interconversion of conformers; format: physicochemical
DCAMKL2 [8] = experiment: DCAMKL2 biochemical enzyme assay; conditions: in vitro biochemical enzyme assays
ERK5 [9] = experiment: KinomeScan kinome profiling, ERK5; format: binding; conditions: 1 μM, panel of 468 human kinases
Method in brief: as §1

[10] = Homo sapiens, HeLa, read-out: Cellular EC50 (ERK5, μM)
[11] = read-out: Biochemical IC50 (BRD4, μM) a, AlphaScreen, Dana-Farber, average of 2 replicates ± SE
[12] = read-out: Enzymatic IC50 (LRRK2), Adapta assay format, average of 2 replicates ± SD
[13] = read-out: Biochemical IC50 (BRD4, μM) b, AlphaScreen, University of Oxford, average of 4 replicates ± SD

Sequence of ERK5 (Homo sapiens, UniProt Q13164) (Q13164 whole entry): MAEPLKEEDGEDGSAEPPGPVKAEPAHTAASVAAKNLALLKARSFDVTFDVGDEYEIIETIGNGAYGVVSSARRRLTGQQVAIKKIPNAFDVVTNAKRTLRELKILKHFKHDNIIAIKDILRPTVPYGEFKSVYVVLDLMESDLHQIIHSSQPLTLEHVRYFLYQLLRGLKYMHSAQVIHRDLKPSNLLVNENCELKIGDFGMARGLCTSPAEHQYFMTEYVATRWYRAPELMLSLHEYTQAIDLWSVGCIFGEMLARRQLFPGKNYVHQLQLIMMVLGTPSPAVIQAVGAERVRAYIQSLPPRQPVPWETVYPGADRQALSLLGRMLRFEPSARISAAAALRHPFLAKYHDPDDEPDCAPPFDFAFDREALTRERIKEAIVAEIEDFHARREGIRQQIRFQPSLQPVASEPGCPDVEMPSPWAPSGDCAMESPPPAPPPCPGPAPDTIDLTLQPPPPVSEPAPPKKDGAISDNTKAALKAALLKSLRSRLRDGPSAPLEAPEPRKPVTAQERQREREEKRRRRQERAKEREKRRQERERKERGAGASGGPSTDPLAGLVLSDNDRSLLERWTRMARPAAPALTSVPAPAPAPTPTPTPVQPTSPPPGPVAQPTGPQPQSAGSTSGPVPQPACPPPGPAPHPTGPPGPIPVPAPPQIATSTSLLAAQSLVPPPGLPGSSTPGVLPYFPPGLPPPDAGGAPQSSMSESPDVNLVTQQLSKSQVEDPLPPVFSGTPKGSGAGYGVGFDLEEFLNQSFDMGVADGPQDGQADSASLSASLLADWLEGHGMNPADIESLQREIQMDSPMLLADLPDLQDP
Sequence of LRRK2 (Q5S007 whole entry): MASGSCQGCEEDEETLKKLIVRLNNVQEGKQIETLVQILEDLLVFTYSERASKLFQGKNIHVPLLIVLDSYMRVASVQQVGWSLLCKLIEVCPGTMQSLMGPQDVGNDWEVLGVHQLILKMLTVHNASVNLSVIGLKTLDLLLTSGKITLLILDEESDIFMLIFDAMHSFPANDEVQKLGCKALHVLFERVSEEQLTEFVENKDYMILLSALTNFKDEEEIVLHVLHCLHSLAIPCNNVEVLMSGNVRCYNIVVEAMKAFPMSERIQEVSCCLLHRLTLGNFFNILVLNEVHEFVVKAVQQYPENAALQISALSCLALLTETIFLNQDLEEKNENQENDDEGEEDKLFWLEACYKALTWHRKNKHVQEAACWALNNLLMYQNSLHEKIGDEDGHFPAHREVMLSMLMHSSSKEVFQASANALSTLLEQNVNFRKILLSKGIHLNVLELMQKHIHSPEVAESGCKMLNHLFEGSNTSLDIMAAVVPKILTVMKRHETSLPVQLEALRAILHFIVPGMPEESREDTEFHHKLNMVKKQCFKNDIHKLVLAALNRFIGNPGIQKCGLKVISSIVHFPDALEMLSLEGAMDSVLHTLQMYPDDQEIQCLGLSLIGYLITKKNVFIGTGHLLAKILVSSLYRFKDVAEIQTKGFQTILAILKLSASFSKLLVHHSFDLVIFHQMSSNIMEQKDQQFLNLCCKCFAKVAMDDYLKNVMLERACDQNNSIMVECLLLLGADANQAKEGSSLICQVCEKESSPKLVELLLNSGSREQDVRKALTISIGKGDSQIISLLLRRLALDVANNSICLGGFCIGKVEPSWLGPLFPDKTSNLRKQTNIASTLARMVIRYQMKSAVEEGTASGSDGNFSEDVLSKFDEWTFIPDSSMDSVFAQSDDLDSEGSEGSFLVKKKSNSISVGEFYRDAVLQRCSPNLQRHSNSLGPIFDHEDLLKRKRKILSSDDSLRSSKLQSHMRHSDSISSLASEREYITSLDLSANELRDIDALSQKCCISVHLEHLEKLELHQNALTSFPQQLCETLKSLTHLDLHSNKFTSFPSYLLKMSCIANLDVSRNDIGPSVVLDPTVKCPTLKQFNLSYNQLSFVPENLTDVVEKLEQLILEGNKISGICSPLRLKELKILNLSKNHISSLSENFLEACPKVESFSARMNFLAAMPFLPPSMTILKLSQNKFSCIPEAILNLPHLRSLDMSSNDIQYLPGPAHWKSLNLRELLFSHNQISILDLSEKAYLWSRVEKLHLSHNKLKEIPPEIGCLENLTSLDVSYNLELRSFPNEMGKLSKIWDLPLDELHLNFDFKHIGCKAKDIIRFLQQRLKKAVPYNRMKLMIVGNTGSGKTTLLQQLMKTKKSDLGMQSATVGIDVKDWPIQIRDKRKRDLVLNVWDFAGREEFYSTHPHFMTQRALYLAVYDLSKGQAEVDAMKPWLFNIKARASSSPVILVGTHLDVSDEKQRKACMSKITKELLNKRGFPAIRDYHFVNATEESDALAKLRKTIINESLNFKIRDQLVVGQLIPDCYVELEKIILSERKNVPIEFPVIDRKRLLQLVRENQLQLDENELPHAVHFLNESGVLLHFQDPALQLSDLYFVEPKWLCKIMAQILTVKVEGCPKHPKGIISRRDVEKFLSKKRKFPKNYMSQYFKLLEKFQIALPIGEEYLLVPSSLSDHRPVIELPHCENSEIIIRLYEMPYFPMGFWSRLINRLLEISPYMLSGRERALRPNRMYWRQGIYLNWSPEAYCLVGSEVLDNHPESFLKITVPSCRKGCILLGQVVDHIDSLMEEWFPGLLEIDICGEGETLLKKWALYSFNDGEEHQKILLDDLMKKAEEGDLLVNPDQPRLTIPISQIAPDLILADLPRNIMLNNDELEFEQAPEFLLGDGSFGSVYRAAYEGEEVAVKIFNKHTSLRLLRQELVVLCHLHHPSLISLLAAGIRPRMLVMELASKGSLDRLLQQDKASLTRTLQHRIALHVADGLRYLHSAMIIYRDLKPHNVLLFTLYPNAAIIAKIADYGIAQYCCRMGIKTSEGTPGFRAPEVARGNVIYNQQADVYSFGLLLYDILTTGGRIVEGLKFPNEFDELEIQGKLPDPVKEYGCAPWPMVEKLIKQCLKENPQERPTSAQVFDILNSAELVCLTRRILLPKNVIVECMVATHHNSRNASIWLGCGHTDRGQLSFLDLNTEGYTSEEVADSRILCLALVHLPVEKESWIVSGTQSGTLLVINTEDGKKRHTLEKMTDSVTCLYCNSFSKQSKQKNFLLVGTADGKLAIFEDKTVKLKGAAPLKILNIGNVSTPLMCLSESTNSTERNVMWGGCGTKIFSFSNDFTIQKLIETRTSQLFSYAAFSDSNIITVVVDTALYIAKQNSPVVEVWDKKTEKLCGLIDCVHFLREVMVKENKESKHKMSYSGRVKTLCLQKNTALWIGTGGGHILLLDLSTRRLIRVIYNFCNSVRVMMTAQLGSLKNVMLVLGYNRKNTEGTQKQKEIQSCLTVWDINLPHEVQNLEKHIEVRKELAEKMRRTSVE

Compound: CCOc1cc(C(=O)N2CCC(N3CCN(C)CC3)CC2)ccc1Nc1ncc2c(n1)N(C1CCCC1)c1ccccc1C(=O)N2C [XMD17–109 (ERK5-IN-1), reference compound]
- IC50 (BRD4 (BD1) [1]): 0.217 ± 0.008 µM
- IC50 (BRD4 (BD1) [3]): 0.68 ± 0.03 µM

Compound: COc1cc(C(=O)N2CCC(N3CCN(C)CC3)CC2)ccc1Nc1ncc2c(n1)N(C)c1ccccc1C(=O)N2C [XMD11–50 (LRRK2-IN-1)]
- IC50 (LRRK2): 3.4 ± 1.7 nM

Compound: CCOc1cc(C(=O)N2CCC(N3CCN(C)CC3)CC2)ccc1Nc1ncc2c(n1)N(S(C)(=O)=O)c1ccccc1C(=O)N2C [AX15836, reference compound]
- IC50 (LRRK2): 942 ± 569 nM

Compound: CC(C)Oc1cc(C(=O)N2CCC(N3CCN(C)CC3)CC2)ccc1Nc1ccc2c(n1)N(C1CCCC1)c1ccccc1C(=O)N2C [JWG-115]
- BROMOscan binding among BET family (panel of 32 bromodomains): strong binding
- BROMOscan binding outside BET family (panel of 32 bromodomains): no binding
- decrease of activity against BRD4 compared to the pyrimidine analogs XMD11–50 and JWG-047 (BRD4 (BD1) [1]; pyridine vs pyrimidine core): 4–8 fold
- IC50 (BRD4 (BD1) [1]; read-out: BRD4 IC50, value as stated in text): 1 µM
- IC50 (BRD4 (BD1) [1]; [11]): 1.08 ± 0.05 µM
- IC50 (ERK5 [4]): > 10000 nM
- IC50 (LRRK2; [12]): > 3300 nM
- IC50 (BRD4 (BD1) [3]; [13]): 1.1 ± 0.05 µM

Compound: CCC(C)N1c2ccccc2C(=O)N(C)c2cnc(Nc3ccc(C(=O)N4CCC(N5CCN(C)CC5)CC4)cc3OC)nc21 (stereo not drawn) [JWG-071]
- IC50 (BRD4 (BD1) [1]; [11]): 5.42 ± 0.18 µM
- Ambit score (DCAMKL2) (DCAMKL2 [5]): less than 10%
- improved ERK5 activity compared to XMD17–109 (ERK5-IN-1) (ERK5 [4]): 2 fold
- IC50 (ERK5 [4]): 88 ± 5 nM
- IC50 [6]: > 10000 nM
- selectivity for ERK5 relative to LRRK2 (LRRK2; in vitro biochemical enzyme assays): 1.2 folds
- IC50 (LRRK2; [12]): 109 ± 14 nM
- EC50 (ERK5 [2]; read-out: Cellular EC50 (ERK5), EGF-stimulated autophosphorylation of ERK5 in Hela cells, average of 2 replicates ± SD): 0.02 ± 0.003 µM
- Calc ΔErac ([7]; calculated energy barrier of interconversion): 15.9 kcal/mol
- Tco (coalescence temperature) ([7]; variable temperature 1H NMR in DMSO-d6): 60 °C
- selectivity for ERK5 relative to DCAMKL2 (DCAMKL2 [8]): 2.5 folds
- IC50 (BRD4 (BD1) [3]; [13]): 6.31 ± 1.93 µM
- Ambit score (ERK5) (ERK5 [9]): less than 10%
